Measured values from ChEMBL document CHEMBL3259728, “Design, synthesis and biological evaluation of some novel substituted quinazolines as antitumor agents” (2014).

Tests used:
Type in all cases: functional
[1] = Growth inhibition of human BT549 cells assessed as cell growth at 10^-4 M after 48 hrs by SRB assay; conditions: BT-549, 48 h, read-out: Activity
Summary of the method: (§1)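 Five-dose NCI panel protocol. Each dose (10^-4 to 10^-8 M, 10-fold steps) was given as 48 h continuous exposure, and protein was measured by SRB staining. Percentage growth at each level is [(Ti−Tz)/(C−Tz)]×100, where Tz is time-zero absorbance and C is untreated control.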

M14 = assay: Growth inhibition of human M14 cells assessed as cell growth at 10^-5 M after 48 hrs by SRB assay; conditions: M14, 48 h, read-out: Activity
[2] = Growth inhibition of human BT549 cells assessed as cell growth at 10^-8 M after 48 hrs by SRB assay; conditions: BT-549, 48 h, read-out: Activity; summary of the method: as §1
[3] = Growth inhibition of human UACC62 cells assessed as cell growth at 10^-4 M after 48 hrs by SRB assay; conditions: UACC-62, 48 h, read-out: Activity
NCI-H322M [4] = assay: Growth inhibition of human NCI-H322M cells assessed as cell growth at 10^-8 M after 48 hrs by SRB assay; conditions: read-out: Activity
[5] = Growth inhibition of human OVCAR4 cells assessed as cell growth at 10^-8 M after 48 hrs by SRB assay; conditions: OVCAR-4, 48 h, read-out: Activity
[6] = Growth inhibition of human LOXIMVI cells assessed as cell growth at 10^-7 M after 48 hrs by SRB assay; conditions: LOX IMVI, read-out: Activity
[7] = Growth inhibition of human EKVX cells assessed as cell growth at 10^-7 M after 48 hrs by SRB assay; conditions: read-out: Activity
[8] = Cytotoxicity against human UACC62 cells after 48 hrs by SRB assay; conditions: UACC-62, 48 h
Summary of the method: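 NCI 60-cell-line panel, 48 h continuous exposure to five 10-fold dilutions from 10^-4 to 10^-8 M. SRB protein staining was read spectrophotometrically, with time-zero, untreated-control and treated absorbances. GI50, TGI and LC50 were derived from the percentage-growth formulas. Values outside the tested range are expressed as more or less than the maximum or minimum concentration.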

NCI-H322M [9] = assay: Growth inhibition of human NCI-H322M cells assessed as cell growth at 10^-6 M after 48 hrs by SRB assay; conditions: read-out: Activity
SK-MEL-5 = assay: Growth inhibition of human SK-MEL-5 cells assessed as cell growth at 10^-6 M after 48 hrs by SRB assay; conditions: SK-MEL-5, 48 h, read-out: Activity
NCI-H322M [10] = assay: Cytotoxicity against human NCI-H322M cells after 48 hrs by SRB assay
Summary of the method: (§2)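 NCI 60-cell-line panel of human tumour lines from nine cancer types. Continuous 48 h exposure at five 10-fold dilutions from 10^-4 to 10^-8 M, with 5-FU as positive control. SRB protein stain read spectrophotometrically at time zero, untreated control and each concentration. GI50, TGI and LC50 were derived from the [(Ti−Tz)/(C−Tz)]×100 growth relations, and out-of-range values are given as > or < the tested limits.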

SNB-75 = assay: Cytotoxicity against human SNB75 cells after 48 hrs by SRB assay; conditions: SNB-75, 48 h; summary of the method: as §2
[11] = Growth inhibition of human OVCAR3 cells assessed as cell growth at 10^-8 M after 48 hrs by SRB assay; conditions: OVCAR-3, 48 h, read-out: Activity
T47D = assay: Growth inhibition of human T47D cells assessed as cell growth at 10^-7 M after 48 hrs by SRB assay; conditions: read-out: Activity
[12] = Growth inhibition of human SF539 cells assessed as cell growth at 10^-4 M after 48 hrs by SRB assay; conditions: SF-539, 48 h, read-out: Activity
CAKI-1 [13] = assay: Growth inhibition of human CAKI-1 cells assessed as cell growth at 10^-6 M after 48 hrs by SRB assay; conditions: CAKI-1, 48 h, read-out: Activity; summary of the method: as §1
SK-OV-3 = assay: Growth inhibition of human SKOV3 cells assessed as cell growth at 10^-6 M after 48 hrs by SRB assay; conditions: SK-OV-3, 48 h, read-out: Activity
[14] = Growth inhibition of human HCT15 cells assessed as cell growth at 10^-5 M after 48 hrs by SRB assay; conditions: HCT-15, 48 h, read-out: Activity
MCF7 = assay: Growth inhibition of human MCF7 cells assessed as cell growth at 10^-5 M after 48 hrs by SRB assay; conditions: MCF7, 48 h, read-out: Activity
[15] = Growth inhibition of human NCI-ADR-RES cells assessed as cell growth at 10^-4 M after 48 hrs by SRB assay; conditions: read-out: Activity
CAKI-1 [16] = assay: Growth inhibition of human CAKI-1 cells assessed as cell growth at 10^-4 M after 48 hrs by SRB assay; conditions: CAKI-1, 48 h, read-out: Activity; summary of the method: as §1
RPMI-8226 = assay: Growth inhibition of human RPMI8226 cells assessed as cell growth at 10^-6 M after 48 hrs by SRB assay; conditions: RPMI-8226, 48 h, read-out: Activity
MDA-MB-231 = assay: Growth inhibition of human MDA-MB-231 cells assessed as cell growth at 10^-4 M after 48 hrs by SRB assay; conditions: MDA-MB-231, 48 h, read-out: Activity
NCI-H226 = assay: Growth inhibition of human NCI-H226 cells assessed as cell growth at 10^-8 M after 48 hrs by SRB assay; conditions: NCI-H226, 48 h, read-out: Activity
HCT-116 = assay: Cytotoxicity against human HCT116 cells after 48 hrs by SRB assay; conditions: HCT-116, 48 h; summary of the method: as §2
HOP-62 = assay: Growth inhibition of human HOP62 cells assessed as cell growth at 10^-4 M after 48 hrs by SRB assay; conditions: HOP-62, 48 h, read-out: Activity
SW-620 = assay: Growth inhibition of human SW620 cells assessed as cell growth at 10^-6 M after 48 hrs by SRB assay; conditions: SW-620, 48 h, read-out: Activity
CAKI-1 [17] = assay: Growth inhibition of human CAKI-1 cells assessed as cell growth at 10^-8 M after 48 hrs by SRB assay; conditions: CAKI-1, 48 h, read-out: Activity; summary of the method: as §1
NCI-H460 = assay: Growth inhibition of human NCI-H460 cells assessed as cell growth at 10^-7 M after 48 hrs by SRB assay; conditions: NCI-H460, 48 h, read-out: Activity
[18] = read-out: LC50 (the source's name)
[19] = read-out: pLC50 (the source's name) (converted)

With `Cc1ccc(-c2nc3ccc(Cl)cc3c(=O)n2/N=C/c2ccccc2)cc1` the growth at 100 µM [1] was 72%, the growth at 10 µM (M14) was 60% and the growth at 0.01 µM [2] was 100%. It also gave a growth at 100 µM [3] of 32%, a growth at 0.01 µM (NCI-H322M [4]) of 87% and a growth at 0.01 µM [5] of 95%. The growth at 0.1 µM [6] was 93%, the growth at 0.1 µM [7] was 79% and the GI50 ([8]; read-out: GI50) was 25.8 µM. The CC50 [8, 18] was greater than 100 µM, the TGI ([8]; read-out: TGI) was greater than 100 µM and the GI50 ([8]; read-out: pGI50 (converted)) was 25.7 µM. It also gave a CC50 [8, 19] greater than 100 µM, a TGI ([8]; read-out: pTGI) greater than 100 µM and a growth at 1 µM (NCI-H322M [9]) of 82%. For the same molecule, the growth at 1 µM (SK-MEL-5) was 77%, the GI50 (NCI-H322M [10]; read-out: GI50) was 17.4 µM and the LC50 (NCI-H322M [10]; read-out: LC50) was greater than 100 µM. For the same molecule, the TGI (NCI-H322M [10]; read-out: TGI) was greater than 100 µM, the GI50 (NCI-H322M [10]; read-out: pGI50 (converted)) was 17.4 µM and the LC50 (NCI-H322M [10]; read-out: pLC50 (converted)) was greater than 100 µM. For the same molecule, the TGI (NCI-H322M [10]; read-out: pTGI) was greater than 100 µM, the GI50 (SNB-75; read-out: GI50) was 1.39 µM and the CC50 (SNB-75; [18]) was greater than 100 µM. It also gave a TGI (SNB-75; read-out: TGI) of 4.74 µM, a GI50 (SNB-75; read-out: pGI50 (converted)) of 1.38 µM and a CC50 (SNB-75; [19]) greater than 100 µM. It also gave a TGI (SNB-75; read-out: pTGI (converted)) of 4.79 µM, a growth at 0.01 µM [11] of 100% and a growth at 0.1 µM (T47D) of 88%. For the same molecule, the growth at 100 µM [12] was 75%, the growth at 1 µM (CAKI-1 [13]) was 77% and the growth at 1 µM (SK-OV-3) was 93%. It also gave a growth at 10 µM [14] of 79%, a growth at 10 µM (MCF7) of 59% and a growth at 100 µM [15] of 36%. It also gave a growth at 100 µM (CAKI-1 [16]) of 32%, a growth at 1 µM (RPMI-8226) of 90% and a growth at 100 µM (MDA-MB-231) of 16%. It also gave a growth at 0.01 µM (NCI-H226) of 91%, a GI50 (HCT-116; read-out: GI50) of 5.51 µM and a CC50 (HCT-116; [18]) greater than 100 µM. It also gave a TGI (HCT-116; read-out: TGI) greater than 100 µM, a GI50 (HCT-116; read-out: pGI50 (converted)) of 5.5 µM and a CC50 (HCT-116; [19]) greater than 100 µM. The TGI (HCT-116; read-out: pTGI) was greater than 100 µM, the growth at 100 µM (HOP-62) was -64% and the growth at 1 µM (SW-620) was 89%. For the same molecule, the growth at 0.01 µM (CAKI-1 [17]) was 89% and the growth at 0.1 µM (NCI-H460) was 99%.
